The text below walks through data of ChEMBL document CHEMBL4304801, “ω-Hydroxy isoprenoid bisphosphonates as linkable GGDPS inhibitors” (Bioorg Med Chem Lett, 2019).

The target in test [1] is T1, Geranylgeranyl pyrophosphate synthase (Homo sapiens, UniProt O95749).
T1 sequence (O95749 whole entry): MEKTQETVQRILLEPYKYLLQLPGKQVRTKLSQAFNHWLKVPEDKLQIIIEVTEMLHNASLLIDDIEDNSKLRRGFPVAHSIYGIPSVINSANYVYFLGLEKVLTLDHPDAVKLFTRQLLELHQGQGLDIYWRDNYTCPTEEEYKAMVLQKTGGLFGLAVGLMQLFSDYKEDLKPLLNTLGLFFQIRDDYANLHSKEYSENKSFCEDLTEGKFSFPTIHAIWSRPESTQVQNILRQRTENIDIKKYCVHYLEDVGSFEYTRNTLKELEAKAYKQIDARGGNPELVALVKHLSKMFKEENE
Description: Inhibition of GGDPS (unknown origin) using [14C] IPP and FPP as substrate preincubated for 10 mins followed by substrate addition and measured after 30 min by scintillation counting method. An outline of the steps:
(§1)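 Recombinant enzyme donated by outside labs, assayed by a previously described method; each concentration run in duplicate over multiple concentrations, three independent experiments.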

The target in test [2] is T2, Farnesyl pyrophosphate synthase (Homo sapiens, UniProt P14324).
T2 sequence (P14324 whole entry): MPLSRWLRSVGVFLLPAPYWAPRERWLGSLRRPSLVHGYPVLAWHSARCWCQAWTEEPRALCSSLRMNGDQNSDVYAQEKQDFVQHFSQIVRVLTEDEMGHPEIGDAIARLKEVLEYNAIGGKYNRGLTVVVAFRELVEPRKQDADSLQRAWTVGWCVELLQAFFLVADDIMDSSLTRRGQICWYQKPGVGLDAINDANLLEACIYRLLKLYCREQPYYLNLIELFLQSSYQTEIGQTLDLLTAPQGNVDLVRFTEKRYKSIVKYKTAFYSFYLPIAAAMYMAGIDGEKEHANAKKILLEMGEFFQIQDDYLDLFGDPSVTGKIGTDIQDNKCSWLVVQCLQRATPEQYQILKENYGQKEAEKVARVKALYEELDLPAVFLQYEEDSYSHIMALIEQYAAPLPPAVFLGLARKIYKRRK
Description: Inhibition of FDPS (unknown origin) using [14C] IPP and GPP as substrate preincubated for 10 mins followed by substrate addition and measured after 30 min by scintillation counting method. The essentials:
as §1

A further test is filed under the species Homo sapiens. Description: Selectivity ratio of IC50 for FDPS (unknown origin) to IC50 for GGDPS (unknown origin).
The target in test [3] is T3, Geranylgeranyl pyrophosphate synthase (Homo sapiens) (UniProt O95749).
T3 sequence (whole entry): T1 sequence (O95749 whole entry)
Description: Inhibition of GGPPs in human RPMI8226 cells assessed as disruption of Rap1a geranylgeranylation measured after 48 hrs by immunoblot analysis. The format is cell-based. An outline of the steps:
(§2)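 Whole-cell lysates made in RIPA buffer (0.15 M NaCl, 1% deoxycholate, 0.1% SDS, 1% Triton X-100, 0.05 M Tris HCl) with protease/phosphatase inhibitors; protein by BCA; equal protein run on SDS-PAGE, PVDF transfer, primary antibodies, HRP secondaries, ECL detection of Rap1a with β-tubulin as loading reference.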
Background: In western blotting, separated proteins are transferred to a membrane and probed.

Test [4] deals with T3, Geranylgeranyl pyrophosphate synthase (Homo sapiens). Description: Inhibition of GGPPs in human RPMI8226 cells assessed as disruption of Rab geranylgeranylation by ELISA. The format is cell-based. On the technique in general: ELISA stands for enzyme-linked immunosorbent assay.
Test [5] has the same target. Description: Inhibition of GGPPs in human RPMI8226 cells assessed as disruption of Rap1a geranylgeranylation at 1 to 10 uM after 48 hrs by immunoblot analysis. In kind it is cell-based. An outline of the steps: as §2
The target is the same in test [6]. Description: Inhibition of GGPPs in human MM1S cells assessed as disruption of Rap1a geranylgeranylation at 1 to 10 uM after 48 hrs by immunoblot analysis. In kind it is cell-based. The essentials: as §2

Structures are written as SMILES. Active and inactive are the calls of the source. The rule behind the calls is not given here.

For the molecule `C/C(=C/CCn1cc(CC(C)(P(=O)(O)O)P(=O)(O)O)nn1)CC/C=C(\C)CO`, the half-inhibitory concentration (IC50) (as a rule, the concentration needed to halve the response being measured) in test [1] was 0.67 µM; in test [2] it was 81.4 µM. The Ratio IC50 in the test filed under Homo sapiens was determined as 121. Further, the inhibition entry in test [3] and in test [4] was “Dose-dependent effect” throughout. In test [4], the MEC stood at 0.25 µM.
Consider `CC(=CCn1cc(CC(P(=O)(O)O)P(=O)(O)O)nn1)CC/C=C(\C)CO`, for which the figures for the IC50 in test [1] and in test [2] were 11.6 µM and 91.2 µM, respectively. For the same molecule, the Ratio IC50 in the test filed under Homo sapiens worked out at 8. Moreover, the inhibition entry in test [3] and in test [4] was “Dose-dependent effect” throughout. In addition, in test [4], the MEC turned out to be 10 µM. For the same molecule, the inhibition entry in test [5] and in test [6] was “Active” in each case.
